Measured values pooled from the literature.
Lines come from different studies, so protocols differ.
Target: Tyrosine-protein kinase Fer (FER, Homo sapiens, UniProt P16591)

Structure (SMILES) | observed | technique | concentration | remaining binding
CN(CCCC(F)(F)F)c1nccc(-c2cnn3ncccc23)n1 | binding |  | 1 µM | 65%
CCC(=O)N[C@H]1CC[C@@H](C(=O)N(C)c2ccc(-c3nc4ccccc4o3)cc2)C1 | cell-free assay | competition with immobilised ligand | 1 µM | 90%
COc1cnc(Nc2cccc(S(N)(=O)=O)c2)nc1N1CCN(c2ccccc2)CC1 | binding | competition with immobilised ligand | 1 µM | 100%
CO[C@H]1CC[C@H](CNc2ccc(S(=O)(=O)NC(=O)c3ccc(N4CCN(CC5=C(c6ccc(Cl)cc6)CC(C)(C)CC5)CC4)cc3Oc3cnc4[nH]ccc4c3)cc2[N+](=O)[O-])CC1 | cell-free assay | competition with immobilised ligand | 1 µM | 67%
CN(C)c1ncc(F)c(-c2cnn3ncccc23)n1 | binding |  | 1 µM | 82%
CC(=O)C1=C(C)N(c2cccc(C(F)(F)F)c2)C(=O)N[C@@H]1c1ccc(C#N)nc1 | cell-free assay | competition with immobilised ligand | 1 µM | 96.9%
CNC(=O)[C@@H]1CC[C@@H](n2c(-c3ccc4cnccc4c3)nc3ccc(C(=O)NCc4cccc(C(N)=O)c4)cc32)C1 | binding | competition with immobilised ligand | 1 µM | 100%
CS(=O)(=O)N1CCCC(NC(=O)[C@H](CCC2CCCCC2)NC(=O)c2ccc(CNC(=O)c3cnc4ccccn34)cc2)C1 (stereo partly drawn) | cell-free assay | competition with immobilised ligand | 0.1 µM | 99%
FC(F)(F)Oc1cccc(-c2cnc3ccc(-c4ccncc4)nn23)c1 | cell-free assay | competition with immobilised ligand | 5 µM | 90%
c1cncc(-c2cccc(Nc3nccc(NC4CCCCC4)n3)c2)c1 | binding | competition with immobilised ligand | 10 µM | 83%
Cc1c(C(=O)O)cc(-c2ccc(C3CCNCC3)cc2)c2ccc(-c3ccc(C(F)(F)F)cc3)cc12 | binding | competition with immobilised ligand | 1 µM | 100%
O=C(Nc1c[nH]nc1C(=O)NC1CCNCC1)c1cc(F)cc(F)c1 | binding | competition with immobilised ligand | 1 µM | 100%
N[C@H]1CCN(c2nccc(-c3cnn4ncccc34)n2)C1 | binding |  | 1 µM | 97%
CC(=O)N1CCC(c2ccc(C(=O)NC(=N)N)cc2C(F)(F)F)CC1 | cell-free assay | competition with immobilised ligand | 1 µM | 96%
O=C(NCCCN1CCOCC1)c1ccc(Nc2nccc(-c3cc4ccccc4s3)n2)cc1 | binding | competition with immobilised ligand | 1 µM | 100%
CN(C)c1nccc(-c2cnn3ncccc23)n1 | binding |  | 1 µM | 97%
O=C(c1ccc(Nc2nccc(-c3cc4ccccc4s3)n2)cc1)N1CCC(N2CCCC2)CC1 | binding | competition with immobilised ligand | 1 µM | 100%
C[C@@H]1CCN(c2nccc(-c3cnn4ncccc34)n2)C1 | binding |  | 1 µM | 100%
C[C@@H](c1ccc(-n2cnc3c(N)ncnc32)cc1)N1CCc2nn(C)c(Cc3ccccc3)c2C1=O | binding | competition with immobilised ligand | 0.1 µM | 100%
O=C(c1ccc(Nc2ncc(Cl)c(-c3cc4ccccc4s3)n2)cc1)N1CCC(N2CCCC2)CC1 | binding | competition with immobilised ligand | 1 µM | 76%
F[C@@H]1CCN(c2nccc(-c3cnn4ncccc34)n2)C1 | binding |  | 1 µM | 81%
